miR122 inh: blocks miR-122 activity in Huh7 sensor cells. activation (reporter increase), % at 12.5 µM. Huh7 miR-122 Renilla luciferase sensor, 48 h; neutral wells = 0, positive control = 100. 0.3% of 340,000 active;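 active = mean replicate activation score at least 90 and every replicate individually at or above 90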;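 also: higher luciferase means less miR-122 activity so hits act as miR-122 inhibitors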
S100A4 inh HTS: S100A4-myosin IIA interaction inhibition; AID 652163; 0.14% of 360,000 active; inhibition, % at 10.7 µM; S100A4/TAMRA-MyoIIA peptide fluorescence polarization; P26447;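 active = mean inhibition of at least 70% across replicates, with every replicate also reaching that level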
Target sequence (P26447 whole entry, looked up): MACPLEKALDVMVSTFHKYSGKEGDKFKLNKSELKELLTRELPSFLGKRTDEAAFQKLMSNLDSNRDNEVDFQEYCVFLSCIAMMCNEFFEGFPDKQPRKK
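Material: S100A4 monomer protein / Buffer or medium: 50 mM HEPES pH 7.2, 10 mM CaCl2, 100 mM KCl / Times: 5 min incubation before reading / Benchmarks: neutral control DMSO, positive control TFP / Reagent: labelled myosin peptide probe, 5 nM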
E-sel inducer: E-selectin induction on HUVECs; activation, % at 7.58 µM; HUVEC E-selectin immunofluorescence imaging; normalized: neutral wells 0, TNF-alpha wells 100; AID 686992; P16581; 0.37% of 260,000 active;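 active = mean E-selectin-positive cell signal at least 10% of the positive control, reached in at least 60% of replicates, without over 20% cell loss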
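Assay system: HUVEC, human umbilical vein endothelial cells / Amount: 3,000 HUVEC/well / Controls: TNF-alpha positive control, DMSO neutral control / Compound dosing: single concentration / Medium: EGM-2 over gelatin coat / Evaluation: percent E-selectin-positive cells / Signal: immunofluorescence imaging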
FGF22 binding: FGF22 (human) thermal shift binding; 1.5% of 340,000 active; activity (Tm shift, normalised), % at 9.99 µM; Q9HCT0; recombinant FGF22 thermal shift, SYPRO orange fluorescence; percent of sucrose octasulfate shift, DMSO zero;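 active = mean Tm shift, scaled 0 neutral to 100 positive control, at about 1.3% or above, every replicate too, limit read from the data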
Target sequence (Q9HCT0 whole entry, looked up): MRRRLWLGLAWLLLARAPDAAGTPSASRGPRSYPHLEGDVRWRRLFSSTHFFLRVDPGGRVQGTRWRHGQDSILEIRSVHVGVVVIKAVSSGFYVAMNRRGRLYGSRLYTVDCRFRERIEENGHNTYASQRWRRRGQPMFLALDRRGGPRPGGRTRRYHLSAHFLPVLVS
SIRT5 block: blocks human SIRT5 desuccinylation of peptide. Q9NXA8. AID 652115. 1.1% of 330,000 active. inhibition, % at 15 µM. Purified SirT5, succinyl-peptide AMC, trypsin-coupled fluorescence; in the data active = inhibition above about 15%
Target sequence (Q9NXA8 whole entry, looked up): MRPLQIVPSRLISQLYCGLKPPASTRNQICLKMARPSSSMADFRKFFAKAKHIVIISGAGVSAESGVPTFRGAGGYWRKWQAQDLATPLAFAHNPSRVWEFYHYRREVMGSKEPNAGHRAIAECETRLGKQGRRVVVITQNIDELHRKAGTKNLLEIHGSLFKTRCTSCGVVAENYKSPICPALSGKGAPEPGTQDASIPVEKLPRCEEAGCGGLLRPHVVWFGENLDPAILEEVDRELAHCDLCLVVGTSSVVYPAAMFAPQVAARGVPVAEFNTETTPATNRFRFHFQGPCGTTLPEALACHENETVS
Numbers without * were called inactive; . = no result given; [ ] = remark or other dose. Most compounds without a hit are left out; they make up all but 2.5% or so of the library.

SMILES	miR122 inh	S100A4 inh HTS	E-sel inducer	FGF22 binding	SIRT5 block
C[C@H](CO)N1C[C@H](C)[C@@H](CN(C)C(=O)c2ccc3c(c2)OCO3)Oc2cc(-c3ccccc3)ccc2S1(=O)=O	3[16.7 µM]	.	0	.	.
Cc1ccc(C)c(S(=O)(=O)N2CCCC2CNC(=O)C(=O)NCCc2ccco2)c1 (stereo not given)	-3	5	0	0	2
C[C@H](CO)N1C[C@H](C)[C@@H](CN(C)CC2CC2)Oc2c(NC(=O)Cc3ccccc3)cccc2C1=O	51	-1	0	0	25*
Cc1ccc(S(=O)(=O)Nc2ccc3c(c2)CC(=O)N([C@H](C)CO)C[C@H](C)[C@H](CN(C)Cc2ccc(-c4ccccc4)cc2)O3)cc1	6[16.7 µM]	-7	0	0	3
CC(C)(C)n1nnnc1C(c1ccc2ncccc2c1)N1CCC(O)CC1 (stereo not given)	-6	0	1	44*	0
Cc1noc(NS(=O)(=O)c2ccc(NC(=O)/C=C/c3ccccc3)cc2)c1C	-7	2	0	1.4*	4
C[C@@H]1CCCCO[C@@H](CN(C)C(=O)Nc2ccccc2)[C@H](C)CN([C@H](C)CO)C(=O)c2cc(N(C)C)ccc2O1	-4[16.7 µM]	.	0	.	.
CCCCc1ccc(Nc2ncccc2C#N)cc1	4	.	.	.	.
Nc1nonc1/C(=N/O)N1CCCC1	-2	.	.	.	.
Cc1ccc(-c2cc(C(=O)Nc3c(C)n(C)n(-c4ccccc4)c3=O)c3ccccc3n2)cc1	25	2	0	43*	.
O=C(COC(=O)COc1cccc2ccccc12)NCC(F)(F)F	.	2	.	43*	-4
C[C@H]1CN([C@@H](C)CO)S(=O)(=O)c2ccc(C#Cc3ccc(F)cc3)cc2O[C@H]1CN(C)S(=O)(=O)c1ccc(F)cc1	-4[16.7 µM]	-31	0	0	29*
CC1C(=O)N(Cc2cn(CCC3OCCCO3)nn2)CCS(=O)(=O)N1Cc1ccc(-c2ccc(Cl)cc2)cc1 (stereo not given)	-9	0	0	44*	1
COc1cccc(C(=O)Nc2ccc3c(c2)OC[C@@H](C)N(C)C[C@H](C)[C@H](OC)CN(C)C3=O)c1	.	-12	0	.	0
COc1ccc(NC(=O)Nc2cccc3c2O[C@@H](CN(C)Cc2ccc(C(F)(F)F)cc2)[C@@H](C)CN([C@H](C)CO)C3=O)cc1	21[16.7 µM]	-3	0	0	21*
COc1cc(NS(=O)(=O)c2csc(C(N)=O)c2)cc(OC)c1	99*	7	9	0	-3
O=C(O)c1cc(-c2ccc(/C=N/NC(=S)Nc3ccccc3)o2)ccc1Cl	-3	8	.	0	16*
CC(=O)Nc1ccc(S(=O)(=O)NCC(=O)OCC(=O)NCc2ccc3c(c2)OCO3)cc1	.	0	0	44*	.
CCCNC(=O)N1CCC2(CC1)CN(C(=O)CC)[C@@H](CO)c1c2c2ccc(OC)cc2n1C	.	5	0	0	.
C1CCC(Nc2nc3nonc3nc2N2CCSCC2)C1	.	-2	.	0	1
CCN1[C@H](C(=O)NCc2ccccc2)[C@@H](CO)[C@@H]2Cn3c(ccc(-c4ccncc4)c3=O)[C@@H]21	8[16.7 µM]	-3	0	0	19*
COc1ccc(/C=N/NC(=S)Nc2ccccc2)cc1	.	-2	0	45*	4
C[C@@H]1CCCCO[C@@H](CN(C)Cc2ccc(Cl)c(Cl)c2)[C@H](C)CN([C@@H](C)CO)C(=O)c2cc(NS(=O)(=O)c3cccs3)ccc2O1	-19[16.7 µM]	0	0	0	25*
Cc1cc(/C=C2/NC(=O)N(Cc3ccccc3F)C2=O)c(C)n1C(C)C	.	-5	0	0	112*
C/C(=N\NC(=O)c1cccc(N/N=C(\C)c2ccco2)c1)c1ccco1	.	-7	0	0	1
SMILES	miR122 inh	S100A4 inh HTS	E-sel inducer	FGF22 binding	SIRT5 block
C[C@@H]1CCC(=O)N(C[C@@H](C)CSc2ccc(Br)cc2)CC1	6	-1	1	43*	-6
CCc1ccc(NS(=O)(=O)c2cc(OC)ccc2OC)cc1	140*	-17	.	0	-2
CCn1c(SCC(=O)N(C)C2CCS(=O)(=O)C2)nnc1-c1ccccc1 (stereo not given)	0	-13	3	43*	-7
COc1cccc(S(=O)(=O)N(C)C[C@@H]2Oc3cc(C4=CCCCC4)ccc3S(=O)(=O)N([C@@H](C)CO)C[C@@H]2C)c1	-8[16.7 µM]	2	0	0	21*
COc1ccc(OCC(=O)N2CCN(S(=O)(=O)c3ccc(Cl)s3)CC2)cc1	-1	144*	0	0	6
COc1ccc(N2C(=O)CC(Sc3nnc(-c4ccccc4F)n3C)C2=O)cc1 (stereo not given)	.	-5	.	43*	-1
CCN(CC(=O)NCc1cccs1)C(=O)c1cccc(S(=O)(=O)Nc2ccc(C)cc2)c1	80	1	-6	.	3
COc1ccc2nc(C)cc(Nc3ccc(C)cc3)c2c1	-10	0	0	0	5
C[C@@H]1CN([C@@H](C)CO)C(=O)c2cc(NC(=O)Nc3cccc4ccccc34)ccc2O[C@@H]1CN(C)Cc1ccc(Oc2ccccc2)cc1	5[16.7 µM]	2	.	0	3
Clc1ccc(Cn2cnc3ccccc32)cc1	-3	-5	0	43*	0
Cn1c(SCc2nc(-c3ccccc3)no2)nnc1-c1cccs1	-7	.	.	.	.
O=C(Nc1ccccc1F)N1CC(=O)N2[C@H](C1)[C@@H](c1ccc(C#CC3CCCC3)cc1)[C@@H]2CO	.	.	0	.	19*
COc1cccc(CNC(=O)CCNS(=O)(=O)c2cccc3nsnc23)c1	10	-1	0	0	-6
Cc1c(/C=N\NC(=O)c2c[nH]c3ccccc23)cnn1C	.	2	.	44*	0
CC(=O)N(C)C[C@H]1Oc2cc(-c3ccc(C#N)cc3)ccc2S(=O)(=O)N([C@H](C)CO)C[C@H]1C	-28[16.7 µM]	0	0	-1	0
CO[C@@H]1CN(C)C(=O)c2cc(NS(=O)(=O)CC(F)(F)F)ccc2OC[C@@H](C)N(Cc2cccnc2)C[C@@H]1C	.	-2	0	0	.
O=C1C=CC(=O)c2c(O)c(CO)c(CO)c(O)c21	-1	1	.	0	15*
O=C(C[C@@H]1CC[C@@H](NC(=O)Nc2cc(F)ccc2F)[C@H](CO)O1)NCc1ccccn1	-1[16.7 µM]	-9	0	0	-1
C[C@H](CO)N1C[C@H](C)[C@@H](CN(C)C(=O)Nc2cccc3ccccc23)Oc2ccc(NC(=O)Cc3ccccc3)cc2CC1=O	-6[16.7 µM]	1	20	1.6*	-6
C[C@@H]1CN([C@@H](C)CO)S(=O)(=O)c2ccc(C#Cc3ccc(F)cc3)cc2O[C@@H]1CN(C)S(=O)(=O)c1ccc(F)cc1	31[16.7 µM]	55	0	0	26*
Cc1cccc(S(=O)(=O)N2CCCCN3[C@H](CO)[C@H](c4ccc(-c5ccccc5)cc4)[C@H]3C2)c1	9[16.7 µM]	15	.	0	13
Cc1ccc(C(NC(=O)Nc2ccccn2)C(Cl)(Cl)Cl)cc1F (stereo not given)	0	-4	42*	0	-8
CCCNC(=O)N1CC2(CN(S(=O)(=O)c3ccccc3)C2)c2c(n(C)c3cc(OC)ccc23)[C@@H]1CO	.	-9	0	0	0
Cc1cc(C)n(C(=O)c2ccc([N+](=O)[O-])cc2N)n1	1	2	.	43*	0

Assay outcomes as filed in PubChem BioAssay.
